Values after ≈ are worked out from the molar mass of the structure shown. Active and inactive are the calls of the source. The calls are words filed in the database; no cut-off is given here.
Assays:
[1] = test system: Staphylococcus aureus; experiment: Inhibition of staphyloxanthin pigment formation in Staphylococcus aureus Newman after 48 hrs by spectrophotometric method; format: functional, organism-based
Procedure, shortened: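 Compounds as 20 mM DMSO stocks, serial 2-fold dilutions in DMSO; 40 µL added to 4 mL TSB culture, 37 °C for 48 h, in triplicate. Cells washed twice with PBS, pigment extracted with methanol, OD450 measured; IC50 from dose-response curve fit of OD data.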

[2] = target: T1, 4,4'-diapophytoene desaturase (4,4'-diaponeurosporene-forming) (Staphylococcus aureus (strain Newman), UniProt O07855); experiment: Inhibition of Staphylococcus aureus Newman 6His-tagged CrtN expressed in Escherichia coli BL21(DE3) using diapophytoene as substrate assessed as pigment formation after overnight incubation by spectrophotometric method; design: species or system Staphylococcus aureus subsp. aureus str. Newman
T1 sequence (O07855 whole entry): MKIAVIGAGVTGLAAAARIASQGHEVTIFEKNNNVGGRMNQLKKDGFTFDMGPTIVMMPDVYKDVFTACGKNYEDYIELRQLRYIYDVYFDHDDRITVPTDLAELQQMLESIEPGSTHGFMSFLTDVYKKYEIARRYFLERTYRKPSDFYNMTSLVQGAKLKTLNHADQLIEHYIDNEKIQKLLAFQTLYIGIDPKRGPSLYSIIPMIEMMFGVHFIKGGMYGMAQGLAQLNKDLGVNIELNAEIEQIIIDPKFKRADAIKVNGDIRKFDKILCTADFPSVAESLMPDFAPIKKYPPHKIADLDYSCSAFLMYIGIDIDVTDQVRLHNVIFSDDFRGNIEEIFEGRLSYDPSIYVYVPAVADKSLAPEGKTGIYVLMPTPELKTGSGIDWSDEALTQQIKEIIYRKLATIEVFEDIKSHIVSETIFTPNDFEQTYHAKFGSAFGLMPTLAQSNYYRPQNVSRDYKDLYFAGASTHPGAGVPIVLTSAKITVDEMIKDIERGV
Procedure, shortened: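 Lysate of E. coli BL21(DE3) expressing 6His-CrtN (IPTG 0.5 mM, 16 °C overnight), ~1.41 mg CrtN per reaction, with diapophytoene–phosphatidylcholine emulsion in 0.02 M HEPES pH 7.5 plus FAD. Anaerobic via glucose oxidase 20 U/mL, catalase 20000 U/mL, glucose 2 mM (final). Started with lysate, overnight at 37 °C; triplicate.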

[3] = Aqueous solubility of the compound by HPLC method; format: physicochemical
Procedure, shortened: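 Calibration with standards at 50, 100, 200, 400 and 800 µg/mL in methanol (peak area vs concentration). 10 mg solid stirred in 1 mL pure water for 24 h, more added if still clear; syringe-filtered, 10 µL injected; solubility read from calibration curve.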

[4] = test system: Trichophyton verrucosum; experiment: Antifungal activity against Trichophyton verrucosum measured after 7 days by serial dilution method; format: functional
Procedure, shortened: (§1)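 Broth serial dilution MIC per NCCLS in RPMI 1640 buffered with 0.165 M MOPS; compounds in DMSO diluted in medium. Dermatophytes incubated at 28 °C, read at 7 days. MIC taken as lowest concentration giving ≥80% growth inhibition versus control (turbidity).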

[5] = test system: Trichophyton rubrum; experiment: Antifungal activity against Trichophyton rubrum measured after 7 days by serial dilution method; format: functional; procedure, shortened: as §1
[6] = test system: Nannizzia gypsea; experiment: Antifungal activity against Microsporum gypseum measured after 7 days by serial dilution method; format: functional; procedure, shortened: as §1
[7] = test system: Trichophyton mentagrophytes; experiment: Antifungal activity against Trichophyton mentagrophytes measured after 7 days by serial dilution method; format: functional; procedure, shortened: as §1
[8] = target: T2, 4,4'-diapophytoene desaturase (4,4'-diaponeurosporene-forming) (Staphylococcus aureus (strain Newman)) (UniProt O07855); conditions: Staphylococcus aureus subsp. aureus str. Newman; 100 uM
T2 sequence (whole entry): T1 sequence (O07855 whole entry)

[9] = test system: Staphylococcus aureus; experiment: Antibacterial activity against Staphylococcus aureus USA400 MW2 infected Balb/c mouse assessed as reduction of bacterial survival in liver at 5.2 mg, ip bid administered for 4.5 days followed by bacterial infection measured after 5 days; format: functional
Procedure, shortened: (§2)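 Female BALB/c mice, 6–8 weeks. Compound in sterile water ip once and every 12 h for 108 h, total 50 or 200 mg/kg; water controls. Infected 12 h after first dose with 4 × 10^7 CFU USA400 MW2 (100 µL). Killed 5 days post infection; liver or kidney CFU counted on TSA after homogenising in PBS/0.1% Triton X-100. n = 13; two-tailed Mann-Whitney.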

[10] = test system: Staphylococcus aureus; experiment: Antibacterial activity against Staphylococcus aureus USA400 MW2 infected Balb/c mouse assessed as reduction of bacterial survival in liver at 1.3 mg, ip bid administered for 4.5 days followed by bacterial infection measured after 5 days; format: functional; procedure, shortened: as §2
[11] = test system: Staphylococcus aureus; experiment: Antibacterial activity against Staphylococcus aureus USA400 MW2 infected Balb/c mouse assessed as reduction of bacterial survival in kidney at 5.2 mg, ip bid administered for 4.5 days followed by bacterial infection measured after 5 days; format: functional; procedure, shortened: as §2
[12] = test system: Staphylococcus aureus; experiment: Antibacterial activity against Staphylococcus aureus USA400 MW2 infected Balb/c mouse assessed as reduction of bacterial survival in kidney at 1.3 mg, ip bid administered for 4.5 days followed by bacterial infection measured after 5 days; format: functional, organism-based; procedure, shortened: as §2
[13] = test system: Staphylococcus aureus; experiment: Antibacterial activity against Staphylococcus aureus Mu50 infected Balb/c mouse assessed as reduction of bacterial survival in liver at 5.2 mg, ip bid for 4.5 days administered for 4.5 days followed by bacterial infection measured after 5 days; format: functional
[14] = test system: Staphylococcus aureus; experiment: Antibacterial activity against Staphylococcus aureus Mu50 infected Balb/c mouse assessed as reduction of bacterial survival in liver at 1.3 mg, ip bid administered for 4.5 days followed by bacterial infection measured after 5 days; format: functional
[15] = test system: Staphylococcus aureus; experiment: Antibacterial activity against Staphylococcus aureus Mu50 infected Balb/c mouse assessed as reduction of bacterial survival in kidney at 5.2 mg, ip bid administered for 4.5 days followed by bacterial infection measured after 5 days; format: functional
[16] = test system: Staphylococcus aureus; experiment: Antibacterial activity against Staphylococcus aureus Mu50 infected Balb/c mouse assessed as reduction of bacterial survival in kidney at 1.3 mg, ip bid administered for 4.5 days followed by bacterial infection measured after 5 days; format: functional

Row | SMILES | IC50 [1] | other results
1 | Cc1cccc(/C=C/CN(C)Cc2cccc3ccoc23)c1 | > 1 µM | 
2 | CN(C/C=C/c1ccc2ccccc2c1)Cc1cccc2ccoc12 | 0.0171 µM | 
3 | CN(C/C=C/c1ccccc1F)Cc1cccc2ccoc12 | 0.288 µM | 
4 | CN(C/C=C/c1ccc(Cl)cc1)Cc1cccc2ccoc12.Cl | 0.0062 µM | IC50 [2]: 0.219 µM; solubility [3]: 7.4 mg/mL
5 | CN(C/C=C/c1cccc(F)c1)Cc1cccc2ccoc12 | 0.513 µM | 
6 | CN(C/C=C/c1ccc([N+](=O)[O-])cc1)Cc1cccc2ccoc12 | 0.0717 µM | 
7 | CN(C/C=C/c1ccc(Br)cc1)Cc1cccc2ccoc12.Cl | 0.00644 µM | IC50 [2]: 0.355 µM; solubility [3]: 3.9 mg/mL
8 | CN(Cc1cccc2ccoc12)C[C@@H]1C[C@H]1c1ccccc1 | > 1 µM | 
9 | CN(C/C=C/c1cccc([N+](=O)[O-])c1)Cc1cccc2ccoc12 | > 1 µM | 
10 | CN(C/C=C/c1ccccc1)Cc1cccc2ccoc12 | 0.247 µM | 
11 | CN(CC/C=C/c1ccccc1)Cc1cccc2ccoc12 | > 1 µM | 
12 | CCN(C/C=C/c1ccccc1)Cc1cccc2ccoc12 | > 1 µM | 
13 | CN(C/C=C/C1CCCCC1)Cc1cccc2ccoc12 | > 1 µM | 
14 | CN(C/C=C/c1ccccc1)Cc1cccc2occc12 | 0.759 µM | 
15 | CN(C/C=C/c1cccc2ccccc12)Cc1cccc2ccoc12 | 0.888 µM | 
16 | C/C(=C\c1ccccc1)CN(C)Cc1cccc2ccoc12 | > 1 µM | 
17 | CN(C/C=C/c1ccco1)Cc1cccc2ccoc12 | > 1 µM | 
18 | COC(=O)c1ccc(/C=C/CN(C)Cc2cccc3ccoc23)cc1 | 0.0169 µM | 

Row | SMILES | IC50 [1] | other results
19 | C/C=C/CN(C)Cc1cccc2ccoc12 | > 1 µM | 
20 | OC(Cn1cncn1)(Cn1cncn1)c1ccc(F)cc1F [FLUCONAZOLE] |  | MIC=<80 [4]: 2 mg/L (≈ 6.53 µM); MIC=<80 [5]: 1 mg/L (≈ 3.27 µM); MIC=<80 [6]: 8 mg/L (≈ 26.1 µM); MIC=<80 [7]: 2 mg/L (≈ 6.53 µM)
21 | C(=C\c1ccccc1)/CNCc1cccc2ccoc12 | > 1 µM | 
22 | COc1ccc(/C=C/CN(C)Cc2cccc3ccoc23)cc1.Cl | 0.0111 µM | IC50 [2]: 0.684 µM; solubility [3]: 19.7 mg/mL
23 | CN(C/C=C/c1ccccc1)Cc1cccc2ccccc12 |  | inhibition [8]: Active
24 | CN(CC#Cc1ccccc1)Cc1cccc2ccoc12 | 0.164 µM | 
25 | CN(C/C=C/C1CCCC1)Cc1cccc2ccoc12 | > 1 µM | 
26 | CN(C/C=C/c1ccc(F)cc1)Cc1cccc2ccoc12 | 0.0312 µM | 
27 | CN(C/C=C/c1ccc(Cl)cc1Cl)Cc1cccc2ccoc12.Cl | 0.00821 µM | IC50 [2]: 0.74 µM; solubility [3]: 7.2 mg/mL
28 | CC(=O)N1CCN(c2ccc(OCC3COC(Cn4ccnc4)(c4ccc(Cl)cc4Cl)O3)cc2)CC1 (stereo not given) [KETOCONAZOLE] |  | MIC80 (lowest concentration giving ≥80% growth inhibition) [4]: 0.0625 mg/L (≈ 0.118 µM); MIC80 [5]: 0.5 mg/L (≈ 0.941 µM); MIC80 (lowest concentration giving ≥80% growth inhibition) [6]: 2 mg/L (≈ 3.76 µM); MIC=<80 [7]: 0.0625 mg/L (≈ 0.118 µM)
29 | C[C@@H](c1ncncc1F)[C@](O)(Cn1cncn1)c1ccc(F)cc1F [VORICONAZOLE] |  | MIC80 (lowest concentration giving ≥80% growth inhibition) [4]: 0.03125 mg/L (≈ 0.0895 µM); MIC80 [5]: 0.03125 mg/L (≈ 0.0895 µM); MIC80 (lowest concentration giving ≥80% growth inhibition) [6]: 0.25 mg/L (≈ 0.716 µM); MIC=<80 [7]: 0.03125 mg/L (≈ 0.0895 µM)
30 | CN(C/C=C/C=C/c1ccccc1)Cc1cccc2ccoc12 | 0.0042 µM | 
31 | Cc1ccc(/C=C/CN(C)Cc2cccc3ccoc23)cc1 | 0.0352 µM | 
32 | CN(C/C=C/c1ccccc1[N+](=O)[O-])Cc1cccc2ccoc12 | > 1 µM | 
33 | CC(C)N(C/C=C/c1ccccc1)Cc1cccc2ccoc12 | > 1 µM | 
34 | CN(CCCc1ccccc1)Cc1cccc2ccoc12 | > 1 µM | 
35 | CN(C/C=C/c1ccc(C(C)(C)C)cc1)Cc1cccc2ccoc12 | 0.0467 µM | 
36 | O=P([O-])([O-])C(CCCc1cccc(Cc2ccccc2)c1)S(=O)(=O)[O-].[K+].[K+].[K+] (stereo not given) |  | Activity [9]: 1.58 deltalog10CFU; Activity [10]: 0.25 deltalog10CFU; Activity [11]: 1.14 deltalog10CFU; Activity [12]: Active; Activity [13]: 2.84 deltalog10CFU; Activity [14]: 1.87 deltalog10CFU; Activity [15]: 0.3 deltalog10CFU; Activity [16]: 0.25 deltalog10CFU
